From ChEMBL document CHEMBL1154465, “Structure-activity relationships in the acronycine and benzo[b]acronycine series: role of the pyran ring” (Eur J Med Chem, 2008) come the findings set out here.

Each structure is given as a SMILES string. pIC50: −log10 of the molar value.

Experiment [1] in a line: Cytotoxicity against human KB3-1 cells after 96 hrs by microculture tetrazolium assay. The conditions noted are these: KB 3-1, 96 h. Type of experiment: functional, cell-based. In a few lines: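 KB-3-1 cells grown in DMEM with 10% fetal calf serum, 2 mM L-glutamine, penicillin, streptomycin and 10 mM HEPES (pH 7.4). Exposed to graded drug concentrations (nine serial dilutions, triplicate) for four doubling times (96 h). Viability read by microculture tetrazolium assay; IC50 reported.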

The test system of the next experiment is L1210. The experiment can be described thus: Cytotoxicity against mouse L1210 cells after 48 hrs by microculture tetrazolium assay. Type of experiment: functional, cell-based. The conditions noted are these: L1210, 48 h. Put shortly: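 L1210 cells maintained in RPMI 1640 plus 10% fetal calf serum, 2 mM L-glutamine, penicillin, streptomycin and 10 mM HEPES (pH 7.4). Drug exposure at nine serial dilutions in triplicate for four doubling times (48 h). Microculture tetrazolium read-out; results given as IC50.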

Turning to `COCc1c(OC)cc(OC)c2c(=O)c3ccccc3n(C)c12`, the negative-log IC50 (pIC50) in experiment [1] is 4.44; in the experiment on L1210, 4.29.

Take `COc1ccc2c(=O)c3ccccc3n(C)c2c1COC(C)=O`: in the experiment with L1210, the pIC50 is 4.62.

Turning to `COc1cc(OC)c2c(=O)c3ccccc3n(C)c2c1CO`, the results for the pIC50 (in experiment [1]; with L1210) were 4.47 and 4.62, respectively.

For `COc1cc(OC)c2c(=O)c3ccccc3n(C)c2c1COC(C)=O`, the pIC50 was 4.75 in experiment [1] and 4.40 in the experiment with L1210.

Regarding `COc1ccc2c(=O)c3cc4ccccc4cc3n(C)c2c1CO`, the negative-log IC50 (pIC50) in experiment [1] is 4.65; in the experiment on L1210, 4.46.

With `COc1cc(OC(C)(C)CO)c(CO)c2c1c(=O)c1cc3ccccc3cc1n2C`, the results for the negative logarithm of the IC50 (pIC50) (in experiment [1]; with L1210) were 4.58 and 5.89, respectively.

In the case of `COc1cc(OC(C)(C)COC(C)=O)c(COC(C)=O)c2c1c(=O)c1cc3ccccc3cc1n2C`, the pIC50 in experiment [1] was 5.31; with L1210, 5.52.

In the experiment with L1210, `COc1ccc2c(=O)c3ccccc3n(C)c2c1CO` showed a negative-log IC50 (pIC50) of 4.86.

As to `COc1ccc2c(=O)c3cc4ccccc4cc3n(C)c2c1COC(C)=O`, the pIC50 in experiment [1] was 5.10; in the experiment on L1210 it was 4.73.

`COc1cc2c(c3c1c(=O)c1cc4ccccc4cc1n3C)[C@@H](OC(C)=O)[C@@H](OC(C)=O)C(C)(C)O2` (relative stereo) had a pIC50 in experiment [1] of 7.02.
